Source: ChEMBL document CHEMBL2331424, “Synthesis and biological evaluation of novel neuroprotective agents for paraquat-induced apoptosis in human neuronal SH-SY5Y cells” (2013)

Legend:
[1] = Neuroprotective activity in human SH-SY5Y cells assessed as cell viability after paraquat-induced toxicity at 10 uM incubated for 2 hrs prior to paraquat challenge measured after 24 hrs by MTT assay (reference value: 62.05 +/- 0.47%)
[2] = Neuroprotective activity in paraquat-stimulated human SH-SY5Y cells assessed as upregulation of SOD expression incubated for 4 hrs prior to paraquat challenge measured after 24 hrs by Western blotting analysis; assay type: functional, cell-based
Method in brief: (§1)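 SH-SY5Y in DMEM/F12 with 10% FBS pre-incubated with compound (0.1-10 μM, 4 h), then paraquat 250 μM. Western blot for caspase-3 and caspase-9 cleavage, Bax, Bcl-2, SOD or GPx, with GAPDH as loading control. HRP secondary antibodies and ECL detection, bands quantified. ≥3 independent experiments in duplicate; ANOVA with Dunnett's test.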

SH-SY5Y [3] = test: Neuroprotective activity in human SH-SY5Y cells assessed as decrease in paraquat-induced intracellular ROS level incubated for 4 hrs prior to paraquat challenge measured after 2 hrs by fluorescence microscopic analysis
[4] = Neuroprotective activity in paraquat-stimulated human SH-SY5Y cells assessed as upregulation of GPx expression incubated for 4 hrs prior to paraquat challenge measured after 24 hrs by Western blotting analysis; assay type: functional, cell-based
Method in brief: as §1

[5] = Neuroprotective activity in paraquat-stimulated human SH-SY5Y cells assessed as downregulation of Bax expression incubated for 4 hrs prior to paraquat challenge measured after 24 hrs by Western blotting analysis; assay type: functional, cell-based
Method in brief: as §1

SH-SY5Y [6] = test: Neuroprotective activity in human SH-SY5Y cells assessed as decrease in paraquat-induced nuclear morphological changes incubated for 4 hrs prior to paraquat challenge measured after 24 hrs by Hoechst 33342 staining-based fluorescence microscopic analysis
SH-SY5Y [7] = test: Neuroprotective activity in human SH-SY5Y cells assessed as decrease in paraquat-induced proteolytic cleavage of procaspase-9 incubated for 4 hrs prior to paraquat challenge measured after 24 hrs by Western blotting analysis; assay type: functional, cell-based
Method in brief: as §1

SH-SY5Y [8] = test: Neuroprotective activity in human SH-SY5Y cells assessed as decrease in paraquat-induced proteolytic cleavage of procaspase-3 incubated for 4 hrs prior to paraquat challenge measured after 24 hrs by Western blotting analysis; assay type: functional, cell-based
Method in brief: as §1

[9] = Neuroprotective activity in paraquat-stimulated human SH-SY5Y cells assessed as upregulation of Bcl2 expression incubated for 4 hrs prior to paraquat challenge measured after 24 hrs by Western blotting analysis; assay type: functional, cell-based
Method in brief: as §1

[10] = biological target: T1, Prostaglandin G/H synthase 2 (Homo sapiens) (UniProt P35354); test: Ratio of resveratrol IC50 to compound IC50 for inhibition of prostaglandin H-2 synthase (unknown origin)
T1 sequence (whole entry): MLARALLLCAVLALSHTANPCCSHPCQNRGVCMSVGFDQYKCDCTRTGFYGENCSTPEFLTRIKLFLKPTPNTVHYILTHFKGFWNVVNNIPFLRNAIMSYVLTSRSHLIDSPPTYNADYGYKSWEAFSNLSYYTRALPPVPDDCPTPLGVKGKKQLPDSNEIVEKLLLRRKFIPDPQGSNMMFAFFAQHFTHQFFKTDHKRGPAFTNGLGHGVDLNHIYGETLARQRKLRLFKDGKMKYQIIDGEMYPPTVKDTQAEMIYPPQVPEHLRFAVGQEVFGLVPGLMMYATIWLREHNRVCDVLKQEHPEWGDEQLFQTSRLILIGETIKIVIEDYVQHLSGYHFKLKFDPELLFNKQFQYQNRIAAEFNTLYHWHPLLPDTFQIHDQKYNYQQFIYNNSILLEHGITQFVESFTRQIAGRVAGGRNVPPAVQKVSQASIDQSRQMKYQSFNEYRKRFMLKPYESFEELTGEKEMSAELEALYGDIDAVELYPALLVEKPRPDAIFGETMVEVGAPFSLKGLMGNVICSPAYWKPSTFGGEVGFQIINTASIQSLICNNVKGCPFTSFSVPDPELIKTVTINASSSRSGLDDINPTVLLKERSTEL

Structure (SMILES) | viability at 10 µM [1] [%] | other results
Oc1ccc(/C=C2/c3cc(O)cc(O)c3[C@@H](c3ccc(O)cc3)[C@@H]2c2cc(O)cc(O)c2)cc1 (racemic) | 57.9 | –
C=C1c2cc(OC)cc(OC)c2[C@@H](c2ccc(OC)cc2)[C@@H]1c1cc(OC)cc(OC)c1 | 58.2 | –
COc1ccc(C2C(c3cc(OC)cc(OC)c3)=Cc3cc(OC)cc(OC)c32)cc1 (configuration not stated) | 58.6 | –
Oc1ccc(CC2=C(c3cc(O)cc(O)c3)C(c3ccc(O)cc3)c3c(O)cc(O)cc32)cc1 (configuration not stated) | 89.6 | Activity [2]: Dose-dependent effect; Activity (SH-SY5Y [3]): Dose-dependent effect; Activity [4]: Dose-dependent effect; Activity [5]: Dose-dependent effect; Activity (SH-SY5Y [6]): Dose-dependent effect; Activity (SH-SY5Y [7]): Dose-dependent effect; Activity (SH-SY5Y [8]): Dose-dependent effect; Activity [9]: Dose-dependent effect
Oc1ccc([C@@H]2c3c(O)cc(O)cc3[C@H]3[C@H](c4ccccc4)c4c(O)cc(O)cc4[C@@H]23)cc1 | 77.2 | –
COc1ccc(CSC2c3cc(OC)cc(OC)c3[C@@H](c3ccccc3)[C@@H]2c2cc(OC)cc(OC)c2)cc1 (some centres not stated) | 60.6 | –
COc1ccc(C2C(c3cc(OC)cc(OC)c3)=C(C)c3cc(OC)cc(OC)c32)cc1 (configuration not stated) | 55.8 | –
COc1ccc([C@@H]2c3c(OC)cc(OC)cc3C(O)[C@H]2c2cc(OC)cc(OC)c2)cc1 (relative stereo) | 59 | –
O=C1c2cc(O)cc(O)c2[C@@H](c2ccc(O)cc2)[C@@H]1c1cc(O)cc(O)c1 [ISOPAUCIFLORAL F] | 58.5 | –
COc1ccc(CSC2c3cc(OC)cc(OC)c3[C@@H](c3ccc(OC)cc3)[C@@H]2c2cc(OC)cc(OC)c2)cc1 (some centres not stated) | 65.2 | –
COc1ccc(/C=C2\c3cc(OC)cc(OC)c3[C@@H](c3ccccc3)[C@@H]2c2cc(OC)cc(OC)c2)cc1 | 65.3 | –
COc1ccc([C@@H]2c3c(OC)cc(OC)cc3C(=O)[C@H]2c2cc(OC)cc(OC)c2)cc1 (relative stereo) | 59.9 | –
COc1cc(OC)cc([C@@H]2C(O)c3cc(OC)cc(OC)c3[C@H]2c2ccccc2)c1 (relative stereo) | 63.9 | –
Oc1ccc([C@H]2Oc3cc(O)cc4c3[C@@H]2c2cc(O)cc3c2[C@@H](c2cc(O)cc5c2[C@@H]4[C@H](c2ccc(O)cc2)O5)[C@H](c2ccc(O)cc2)O3)cc1 | – | Ratio IC50 [10]: 3
Oc1ccc(/C=C/c2cc(O)cc(O)c2)cc1 [RESVERATROL] | 66.3 | –
COc1ccc(/C=C2\c3cc(OC)cc(OC)c3[C@@H](c3ccc(OC)cc3)[C@@H]2c2cc(OC)cc(OC)c2)cc1 | 63.6 | –
COc1ccc(/C=C2/c3cc(OC)cc(OC)c3[C@@H](c3ccc(OC)cc3)[C@@H]2c2cc(OC)cc(OC)c2)cc1 | 62.4 | –
Oc1ccc([C@@H]2c3c(O)cc(O)cc3[C@H]3[C@H](c4ccc(O)cc4)c4c(O)cc(O)cc4[C@@H]23)cc1 (racemic) [PALLIDOL] | 72.4 | –
COc1ccc(/C=C2/c3cc(OC)cc(OC)c3[C@@H](c3ccccc3)[C@@H]2c2cc(OC)cc(OC)c2)cc1 | 64 | –
COc1ccc(CC2=C(c3cc(OC)cc(OC)c3)[C@@H](c3ccc(OC)cc3)c3c(OC)cc(OC)cc32)cc1 | 61.4 | –
O=C1c2cc(O)cc(O)c2[C@@H](c2ccccc2)[C@@H]1c1cc(O)cc(O)c1 | 65 | –
COc1cc(OC)cc([C@@H]2C(=O)c3cc(OC)cc(OC)c3[C@H]2c2ccccc2)c1 (single isomer, unassigned) | 65 | –
Oc1ccc(CC2=C(c3cc(O)cc(O)c3)C(c3ccccc3)c3c(O)cc(O)cc32)cc1 (configuration not stated) | 82.9 | –
COc1ccc([C@@H]2c3c(OC)cc(OC)cc3[C@H]3[C@H](c4ccc(OC)cc4)c4c(OC)cc(OC)cc4[C@@H]23)cc1 | 63.6 | –
